One experiment has as its system Staphylococcus aureus. As to the kind of experiment: Antibacterial activity against Staphylococcus aureus 6538P after overnight incubation. Type of experiment: functional. The note with it: Staphylococcus aureus, 6538P; read-out: MIC. The procedure, abridged: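 Strains were grown in Luria Broth. Overnight stationary-phase cultures were diluted 1:1000 into fresh medium with twofold compound dilutions, highest typically 128 µg/ml, in 96-well plates. Incubated overnight at 37 °C. MIC recorded as the […].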

Experiment [1] relates to Enterococcus faecium. As to the kind of experiment: Antibacterial activity against vancomycin-resistant Enterococcus faecium 243 after overnight incubation. The note with it: Enterococcus faecium, 243; read-out: MIC.
Experiment [2] deals with Enterococcus faecium. As to the kind of experiment: Antibacterial activity against vancomycin-resistant Enterococcus faecium 449 after overnight incubation. Particulars: Enterococcus faecium, 449; read-out: MIC.
Experiment [3] deals with Enterococcus faecium. Nature of the experiment: Antibacterial activity against vancomycin-resistant Enterococcus faecium 820 after overnight incubation. The note with it: Enterococcus faecium, 820; read-out: MIC.
For experiment [4], the system named is Enterococcus faecium. Nature of the experiment: Antibacterial activity against vancomycin-resistant Enterococcus faecium 987 after overnight incubation. Particulars: Enterococcus faecium, 987; read-out: MIC.

On to `C=CCOc1ccc2ccccc2c1-c1c(OCC(=O)N[C@H](CCCCN)C(=O)N[C@H](CCCNC(=N)N)C(=O)N[C@@H](CC=C)C(=O)OCc2ccccc2)ccc2ccccc12.Cl.Cl`, for which the MIC with Staphylococcus aureus was 1.95 µg/mL; in the experiment with Enterococcus faecium [1], 31.3 µg/mL; with Enterococcus faecium [2], 31.3 µg/mL; with Enterococcus faecium [3] it was 31.3 µg/mL; with Enterococcus faecium [4], 31.3 µg/mL.
Consider `C=CCOc1ccc2ccccc2c1-c1c(OCC(=O)N[C@H](CCCNC(=N)N)C(=O)N[C@H](CCCNC(=N)N)C(=O)N[C@@H](CC=C)C(=O)OCc2ccccc2)ccc2ccccc12.Cl.Cl`, for which the MIC was 31.3 µg/mL in the experiment on Staphylococcus aureus; over 125 µg/mL with Enterococcus faecium [1]; 125 µg/mL with Enterococcus faecium [2]; 125 µg/mL in the experiment on Enterococcus faecium [3]; over 125 µg/mL with Enterococcus faecium [4].
For `C=CCOc1ccc2ccccc2c1-c1c(OCC(=O)N[C@H](CCCCN)C(=O)N[C@H](CCCCN)C(=O)N[C@@H](CC=C)C(=O)OCc2ccccc2)ccc2ccccc12.Cl.Cl`, the MIC in the experiment on Staphylococcus aureus was determined as 3.9 µg/mL; with Enterococcus faecium [1] it was 125 µg/mL; in the experiment on Enterococcus faecium [2], 62.5 µg/mL; with Enterococcus faecium [3] it was 62.5 µg/mL; in the experiment with Enterococcus faecium [4] it was 125 µg/mL.
Turning to `C=CCOc1ccc2ccccc2c1-c1c(OCC(=O)NCC(=O)N[C@H](CCCNC(=N)N)C(=O)N[C@@H](CC=C)C(=O)OCc2ccccc2)ccc2ccccc12.Cl`, the MIC in the experiment with Staphylococcus aureus was 15.6 µg/mL; with Enterococcus faecium [1] it was over 125 µg/mL; with Enterococcus faecium [2], 125 µg/mL; in the experiment with Enterococcus faecium [3], 125 µg/mL; in the experiment with Enterococcus faecium [4] it was over 125 µg/mL.
As to `C=CCOc1ccc2ccccc2c1-c1c(OCC(=O)N[C@H](C)C(=O)N[C@H](CCCNC(=N)N)C(=O)N[C@@H](CC=C)C(=O)OCc2ccccc2)ccc2ccccc12.Cl`, the MIC came out at 5.2 µg/mL with Staphylococcus aureus; 62.5 µg/mL in the experiment with Enterococcus faecium [1]; 62.5 µg/mL in the experiment with Enterococcus faecium [2]; 62.5 µg/mL with Enterococcus faecium [3]; 62.5 µg/mL in the experiment with Enterococcus faecium [4].
As to `C=CCOc1ccc2ccccc2c1-c1c(OCC(=O)N[C@H](CC=C)C(=O)N[C@H](CCCNC(=N)N)C(=O)N[C@@H](CC=C)C(=O)OCc2ccccc2)ccc2ccccc12.Cl`, the minimum inhibitory concentration (MIC) was determined as 15.6 µg/mL with Staphylococcus aureus; 125 µg/mL in the experiment on Enterococcus faecium [1]; 125 µg/mL with Enterococcus faecium [2]; 62.5 µg/mL in the experiment with Enterococcus faecium [3]; 125 µg/mL with Enterococcus faecium [4].
Turning to `C=CCOc1ccc2ccccc2c1-c1c(OCC(=O)N[C@H](CC(C)C)C(=O)N[C@H](CCCNC(=N)N)C(=O)N[C@@H](CC=C)C(=O)OCc2ccccc2)ccc2ccccc12.Cl`, the MIC is 3.9 µg/mL with Staphylococcus aureus; 62.5 µg/mL with Enterococcus faecium [1]; 31.3 µg/mL in the experiment with Enterococcus faecium [2]; 31.3 µg/mL with Enterococcus faecium [3]; 62.5 µg/mL in the experiment on Enterococcus faecium [4].
Consider `C=CCOc1ccc2ccccc2c1-c1c(OCC(=O)N[C@H](Cc2ccccc2)C(=O)N[C@H](CCCNC(=N)N)C(=O)N[C@@H](CC=C)C(=O)OCc2ccccc2)ccc2ccccc12.Cl`, for which the MIC was 26.1 µg/mL with Staphylococcus aureus; over 125 µg/mL in the experiment on Enterococcus faecium [1]; 62.5 µg/mL in the experiment with Enterococcus faecium [2]; 31.3 µg/mL in the experiment on Enterococcus faecium [3]; over 125 µg/mL in the experiment with Enterococcus faecium [4].
With `C=CCOc1ccc2ccccc2c1-c1c(OCC(=O)N[C@H](CCCC)C(=O)N[C@H](CCCNC(=N)N)C(=O)N[C@@H](CC=C)C(=O)OCc2ccccc2)ccc2ccccc12.Cl`, the MIC worked out at 52.1 µg/mL with Staphylococcus aureus; 125 µg/mL with Enterococcus faecium [1]; 83 µg/mL in the experiment with Enterococcus faecium [2]; 62.5 µg/mL in the experiment with Enterococcus faecium [3]; 125 µg/mL in the experiment with Enterococcus faecium [4].
On to `C=CCOc1ccc2ccccc2c1-c1c(OCC(=O)N[C@H](CCCCN)C(=O)N[C@H](CCCNC(=N)N)C(=O)N[C@H](CC=C)C(=O)OCc2ccccc2)ccc2ccccc12.Cl.Cl`, for which the MIC in the experiment with Staphylococcus aureus is 15.6 µg/mL; with Enterococcus faecium [1] it was 125 µg/mL; with Enterococcus faecium [2], 104 µg/mL; in the experiment with Enterococcus faecium [3], 62.5 µg/mL; in the experiment with Enterococcus faecium [4] it was 125 µg/mL.
Regarding `C=CCOc1ccc2ccccc2c1-c1c(OCC(=O)N[C@H](CCCCN)C(=O)N[C@H](CCCNC(=N)N)C(=O)N[C@@H](CC(C)C)C(=O)OCc2ccccc2)ccc2ccccc12.Cl.Cl`, the MIC in the experiment with Staphylococcus aureus was found to be 1.95 µg/mL; with Enterococcus faecium [1], 31.3 µg/mL; in the experiment with Enterococcus faecium [2], 31.3 µg/mL; with Enterococcus faecium [3], 31.3 µg/mL; with Enterococcus faecium [4] it was 31.3 µg/mL.
Turning to `C=CCOc1ccc2ccccc2c1-c1c(OCC(=O)N[C@H](CC(C)C)C(=O)N[C@H](CCCNC(=N)N)C(=O)N[C@@H](C)C(=O)OCc2ccccc2)ccc2ccccc12.Cl`, the minimum inhibitory concentration (MIC) was 5.2 µg/mL in the experiment with Staphylococcus aureus; 62.5 µg/mL in the experiment with Enterococcus faecium [1]; 62.5 µg/mL in the experiment with Enterococcus faecium [2]; 62.5 µg/mL in the experiment on Enterococcus faecium [3]; 62.5 µg/mL with Enterococcus faecium [4].
For the compound `C=CCOc1ccc2ccccc2c1-c1c(OCC(=O)N[C@H](CCCCN)C(=O)N[C@H](CCCNC(=N)N)C(=O)N[C@@H](C)C(=O)OCc2ccccc2)ccc2ccccc12.Cl.Cl`, the minimum inhibitory concentration (MIC) came out at 7.8 µg/mL with Staphylococcus aureus; 125 µg/mL with Enterococcus faecium [1]; 125 µg/mL in the experiment on Enterococcus faecium [2]; 125 µg/mL in the experiment with Enterococcus faecium [3]; 125 µg/mL in the experiment with Enterococcus faecium [4].
On to `C=CCOc1ccc2ccccc2c1-c1c(OCC(=O)N[C@H](CCCCN)C(=O)N[C@H](CCCNC(=N)N)C(=O)NCC(=O)OCc2ccccc2)ccc2ccccc12.Cl.Cl`, for which the MIC was found to be 3.9 µg/mL with Staphylococcus aureus; 125 µg/mL in the experiment with Enterococcus faecium [1]; 62.5 µg/mL in the experiment on Enterococcus faecium [2]; 125 µg/mL in the experiment on Enterococcus faecium [3]; 125 µg/mL with Enterococcus faecium [4].
Consider `CC(C)CCOc1ccc2ccccc2c1-c1c(OCC(=O)N[C@H](CCCCN)C(=O)N[C@H](CCN)C(=O)N[C@@H](CC(C)C)C(=O)OCc2ccccc2)ccc2ccccc12.Cl.Cl`, for which the MIC with Staphylococcus aureus was determined as 1.95 µg/mL; in the experiment on Enterococcus faecium [1], 31.3 µg/mL; with Enterococcus faecium [2], 15.6 µg/mL; in the experiment on Enterococcus faecium [3] it was 15.6 µg/mL; in the experiment with Enterococcus faecium [4], 31.3 µg/mL.
In the case of `CC(C)CCOc1ccc2ccccc2c1-c1c(OCC(=O)N[C@H](CCCCN)C(=O)N[C@H](CCNC(=N)N)C(=O)N[C@@H](CC(C)C)C(=O)OCc2ccccc2)ccc2ccccc12.Cl.Cl`, the MIC in the experiment with Staphylococcus aureus is 2.6 µg/mL; with Enterococcus faecium [1], 52.1 µg/mL; in the experiment with Enterococcus faecium [2], 31.3 µg/mL; in the experiment with Enterococcus faecium [3], 27.8 µg/mL; with Enterococcus faecium [4] it was 52.1 µg/mL.
On to `CC(C)CCOc1ccc2ccccc2c1-c1c(OCC(=O)N[C@H](CCCCN)C(=O)N[C@H](CCCN)C(=O)N[C@@H](CC(C)C)C(=O)OCc2ccccc2)ccc2ccccc12.Cl.Cl`, for which the MIC in the experiment on Staphylococcus aureus amounted to 1.95 µg/mL; in the experiment on Enterococcus faecium [1], 62.5 µg/mL; with Enterococcus faecium [2], 31.3 µg/mL; with Enterococcus faecium [3], 15.6 µg/mL; in the experiment on Enterococcus faecium [4], 62.5 µg/mL.
`CC(C)CCOc1ccc2ccccc2c1-c1c(OCC(=O)N[C@H](CCCCN)C(=O)N[C@H](CCCNC(=N)N)C(=O)N[C@H](CC(C)C)C(=O)OCc2ccccc2)ccc2ccccc12.Cl.Cl`: the MIC in the experiment on Staphylococcus aureus turned out to be 3.9 µg/mL; with Enterococcus faecium [1] it was 31.3 µg/mL; in the experiment with Enterococcus faecium [2], 15.6 µg/mL; in the experiment on Enterococcus faecium [3] it was 15.6 µg/mL; in the experiment with Enterococcus faecium [4], 31.3 µg/mL.
`C=CCOc1ccc2ccccc2c1-c1c(OCC(=O)N[C@H](CCCCN)C(=O)N[C@H](CCCNC(=N)N)C(=O)N[C@@H](CC=C)C(=O)OCc2cccc3ccccc23)ccc2ccccc12.Cl.Cl`: the MIC with Staphylococcus aureus was 15.6 µg/mL; with Enterococcus faecium [1], over 125 µg/mL; in the experiment on Enterococcus faecium [2], 125 µg/mL; in the experiment on Enterococcus faecium [3], 125 µg/mL; in the experiment with Enterococcus faecium [4], over 125 µg/mL.
As for `C=CC[C@H](NC(=O)[C@@H](CCCNC(=N)N)NC(=O)[C@@H](CCCCN)NC(=O)COc1ccc2ccccc2c1-c1c(OCCC(C)C)ccc2ccccc12)C(=O)OCc1ccccc1.Cl.Cl`, the MIC in the experiment with Staphylococcus aureus turned out to be 3.9 µg/mL; in the experiment with Enterococcus faecium [1], 31.3 µg/mL; in the experiment with Enterococcus faecium [2] it was 15.6 µg/mL; with Enterococcus faecium [3] it was 15.6 µg/mL; in the experiment with Enterococcus faecium [4], 31.3 µg/mL.

(Values after ChEMBL document CHEMBL1156988, “Synthesis and antibacterial studies of binaphthyl-based tripeptoids. Part 1” (2010).)
